The RNAGym collection of RNA variant scans (doi:10.1101/gad.245936.114)
Variants at the floor of the assay were thinned out.

B1: tRNA (parent)
chain: CUCUCGGUAGCCAAGUUGGUUUAAGGCGCAAGACUUUAAUUUAUCACUACGAAAUCUUGAGAUCGGGCGUUCGACUCGCCCCCGGGAGAUUUUUUCCUCGAGCAA

Variants of: B1
Assay: nonsense suppression (GFP-seq) (ratio to wild type); higher = more function; SUP4oc tRNA, yeast GFP reporter sort-seq
How it was run: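 Yeast carrying genome-integrated SUP4oc tRNA variants from a library with ~3% random mutations were grown in raffinose/galactose medium with 80 mg/L adenine. Each strain also carried a galactose-driven GFP ochre reporter and RFP. Cells were sorted into GFP/RFP bins, and each bin was Illumina-sequenced (phred ≥30). Nonsense suppression (GFPSEQ) is the bin median GFP/RFP, weighted by each variant's estimated cell share per bin, relative to wild-type SUP4oc; variants needed ≥100 reads and ≥30 cells.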

Variant | nonsense suppression
CUCUCGGUAGCCAAGUUAGUUUAAGGCGCGAGACUUUAAUUUAUCACUACGAAAUCUUGAGAUCGGGCGUUCGACUCGCCCCCGGGAGAUUUUUUCCUCGAGCAA | 0.0263
CUCUCGGUAGCCAAGUUGGUUUAAGGCGCAAGACUUUAAUUUAUCACUACGAAAUCUUGAGAUCGGGCGUGUGACUCGCCCCCGGGAGAUUUUUUCCUCGAGCAA | ≤ 0.026
CUCUCGGUAGCCAAGUUGGUUUAAGGCCCAAGACUUUAAUUUAUCACUACGAAAUCUUGAGAUCGGACGUUCGACUCGCCCCCGGGAGAUUUUUUCCUCGAGCAA | 0.0635
CUCUCGGUAGGCAAGUUGGUUUAAGGCGCAAGACUUUAAUUUAUCACUACGAAAUCUUGAGAUCGAGCCUUCGACUCGCCCCCGGGAGAUUUUUUCCUCGAGCAA | 0.0424
CUCUCGGUAGCCCAGUUGGUUUAAGGCGCAAGACUUUAAUUUAUCACUACGAAAUCUUGAGAUCGGGCGUUCGACUCGCCCCCGGGAGGUUUUUUCCUCGAGCAA | 0.122
CUGUCGAUAGCCAAGUUGGUUUAAGGCGCAAGACUUUAAUUUAUCACUACGAAAUGUUGAGAUCGGGCGUUCGACUCGGCCCCGGGAGAUUUUUUCCUCGAGCAA | 0.783
CUCUCGGUAGCCAAGUUGGUUUAAGGCGCAAGACUUUAAUUUAUCACUACGAAAUCUUGAGAACGGGCGUUCGACUCGCCCCCGGGAGAUUUUUUCCUCGAGCAA | 1.05
CUCUCGGUAGCCAAGUUGGUUUAAGGCGCAAGACUUUAAUUUAUCACUACGAAUUCUUGCGAUCGGGCGUUCGACUCGCCCCCGGGAGAUUUUUUCCUCGAGCAA | 0.279
AUCUCGGUAGCCAAGUUGGUUUAAGGCGCAAGACGUUAAUUUAUCACUACGAAAUCUUGAGAUCGGGCGUUCGACUCGCCCCCGGGAGAUUUUUUCCUCGAGCAA | ≤ 0.026
CUCUCGGUAGCCGAGUCGGUUUCAGGCGCAAGACUUUAAUUUAUCACUACGAAAUCUUGAGAUCGGGCGUUCGAAUCGCCCCCGGGAAAUUUUUUCCUCGAGCAA | ≤ 0.026
CUCUCGGUAGCUAAGUUGGUUUAAAGCGCAAGACUUUAAUUUAUCACUACGAAAUCUUGACAUCGGGCGUUCGACUCGCCCCCGGGAGAUUUUUUCCUCGAGCAA | 0.823
CUUUCGGUAGCCCAGUUGGUUUAAGGCGCAAGACUUUAAUUUAUCACUACGAAAUCUUGAGAUCGGGCGUUCGACUCGCCCCCGGGAGAUUUUUUCCUCGAGCAA | 0.184
CUCACGGUAGCCAAGUUGGUUUGAGGCGCAAGACUUUAAUUUAUCACUACGAAAUCUUGAGAUCGGGCGUUCGACUCGCCCCCGGGAGAUUUUUUCCUCGAGCAA | 0.288
CUCUCGGUAGCCAAGUUGGUUUAAGGCCCAAGAUUUUAAUUUAUCACUACGAAAUCUUGAGAUCGGGCGUUCGACUCGCCCCCGGGAGAUUUUUUCCUCGAGCAA | ≤ 0.026
CUCUCGGUAGCCUAGUUGGUUUAAGGCGCAAGACUUUAAUUUAUCACUACGAAAUCUUGAGAUCGGGCGUUCGACUCGCCCCCGAGAGAUUUUUUCCUCGAGCAA | 1.2
CUCUCGGUCGCCAAGUUGGUUUAAGGCGCAAGACUUUAAUUUAUCACUACGAAAUCUUGAGACCGGGCGUUCGACUCGCCCCCGGGAGAUUUUUUCCUCGAGCAA | 0.202
CUCUCGGUAGCCAAGUUGGUUUAAGGCACAAGACUUUAAUUUAUCACUACGAAAUGUUGAGAUCGGGCGUUCGACUCGCCCCCGGGAGCUUUUUUCCUCGAGCAA | ≤ 0.026
CUCUCGGUAGCCAAGUAGGUUUAAGGCGCAAGACUUUAAUUUAUCACUACGAAAUCUUGAGAUCGGGCGUUCGACUCGACCCCGGGAGAUUUUUUCCUCGAGCAA | ≤ 0.026
CUCUCGAUAGCCAAGUUGGUUUCAGGCGCAAGACUUUAAUUUAUCACUACGAAAUGUUGAGAUCGGGCGUUCGACUCGCCCCCGGGAGAUUUUUUCCUCGAGCAA | ≤ 0.026
CUCUCGGUGGCCAAGUUGGUUUGAGGCGCAAGACUUUAAUUUAUCACUACGAAAUCUUGAGAUCGGGCGGUCGACUCGCCCCCGGGAGGUUUUUUCCUCGAGCAA | ≤ 0.026
CUCUCGGUAGCCAAGGUGGUUUAAGGCGCAAGACUUUAAUUUAUCACUACGAAAUCUUGAGAUCGGGCGUUCGACUCGCCCCCGCGAGAUUUUUUCCUCGAGCAA | 0.0285
CUCUCGGUAGCCAAGUUGGUUUAAGGCGCAAGACUUUAAUUUAUCACUACGAAAUCUUGAAAUCGCGCGUUCGACUCGCCCCCGGGAGAUUUUUUCCUCGAGCAA | ≤ 0.026
UUCUCGGUAGCCAAGUUGGUUUAAGACGCAAGACUUUAAUUUAUCACUACGAAAUCUUGAGAUCGGGCGUUCGACUCGCCCCCGGGAGAUUUUUUCCUCGAGCAA | ≤ 0.026
CUCUCGGUAGUAAAGUUGGUUUAAGGCGCAAGACUUUAAUUUAUCACUACGAAAUCUUGAGAUCGGGCGUUCGACUCGCCCCCGGGAAAUUUUUUCCUCGAGCAA | ≤ 0.026
CUCUCGGUAGCCAAGUUGGGUUAAGGCGCAAGACUUUAAUUUAUCACUACGAAAUCUUGAGAUCGGGCGUUCGACUCGCUCCCGGGAGAUUUUUUCCUCGAGCAA | 0.202
CUCUCGGUAGCCAAGUUGGCUUAAGGCGCUAGACUUUAAUUUAUCACUACGAAAUCUUGAGAUCGGGCGUUCGACUCGCCCCCGGGAGAUUUUUUCCUCGAGCAA | 0.0386
CGCUCGGUAGCCAAGUUGGUUUAAGGCGCAAGACUUUAAUUUAUCACUACGAAAUCUUGAGAUCGGGCGUUCGACUCGCCCCCGGGUGAUUUUUUCCUCGAGCAA | 0.655

Variant | nonsense suppression
CUCUCGGUAGCCAAGUUGGUUUAAGGCGCAAGACUUUAAUUUAUCACUACGAAAUCUUGAGAUCGGACGUUCGACUCGCCCCCUGGAGAUUUUUUCCUCGAGCAA | 0.0504
CUCUCGGUAGCCAAGUUGGUUUACGGCGCAAGACUUUAAUUUAUCACUACGAAAUCUUGAGAUCGGGUGUUCGACUCGCCCCCGGGAGAUUUUUUCCUCGAGCAA | 0.765
CUCUCGGUAGCCAAGUUGGUUCAAGGCGCAAGACUUUAAUUUAUCACUACGAAAUUUUGAGAUCGGGCGUUCGACUCGCCCCCGGGAGAUUUUUUCCUCGAGCAA | 0.0509
CUCUCGGUAGCCAAGUUGGUUUAAGGUGCAAGACUUUAAUUUAUCACUACGAAAUCUUGAGGUCGGGCGUUCGACUCGCCCCCGGGAGAUUUUUUCCUCGAGCAA | ≤ 0.026
CUCUCGGUAGCCAAGUUGGUUUAAGGCGCAAGACUUUAAUUUAUCACUACGAAAUCUUGAGAUCGGGCGUUCGAGUCCCCCCCGGGAGAUUUUUUCCUCGAGCAA | 0.361
CUCUCGGUAGACAAGUUGGUUUAAGGCGCGAGACUUUAAUUUAUCACUACGAAAUCUUGAGAUCGGGCGUUCGACUCGCCCCCGGGAGAUUUUUUCCUCGAGCAA | 0.0331
CUCUUGGUAGCCAAGUUGGUUUGAGCCGCAAGACUUUAAUUUAUCACUACGAAAUCUUGAGAUCGGGCGUUCGACUCACCCCCGGGAGAUUUUUUCCUCGAGCAA | ≤ 0.026
CUCUCGGCAGCCAAGUUGGUUUAAGGCGCAAGACUUUAAUUUAUCACUACGAAAUCUUGAGAUCGGGCGUUCGACUCGCGCCCGGGAGAUUUUUUCCUCGAGCAA | ≤ 0.026
CUCUCGGUAGCCAAGUUGGUUUAAGGCGCAAGACUUUAAUUUAUCACUACGAAUUCUUGAAAUCGGGCGUUCGACUCGCCCCCGGGAGAUUUUUUCCUCGAGCAA | 0.611
CGCUCGGUAGACAAGUUGGUUUAAGGCGCAAGACUUUAAUUUAUCACUACGAAAUCUUGAGAUCGGGCGUUCGCCUCGCCCCCCGGAGAUUUUUUCCUCGAGCAA | ≤ 0.026
CUCUCGGGUGACAAGUUGGUUUAAGUCGCAAGACUUUAAUUUAUCACUACGAAAUCUUGAGAUCGGGCGUUCGACUCGCCCCCGGGAGAUUUUUUCCUCGAGCAA | ≤ 0.026
CUCUCGGUAGCCAAGUGGGUUGAAGGCGCAAGACUUUAAUUUAUCACUACGAAAUCUUGAGAUCGGGCGUUCGACUCGCCCCCGGGAGAUUUUUUCCUCGAGCAA | 1.04
CUCUCGGUAGCCAAGUUGGUUUAGGGCGCUAGACUUUAAUUUAUCACUACGAAAUCUUGAGAUCGGGCGGUAGACUCGCCCCCGGGAGAUUUUUUCCUCGAGCAA | ≤ 0.026
CUCUCGGUAGCCAAGUUGGUUGAAGGCGCAAGAAUUUAAUUUAUCACUACGAAAUCUUGAGAUCGGGCGUUCGACUCGCCCCCGAGAGAUUUUUUCCUCGAGCAA | ≤ 0.026
CUCUCGGCAGCCAAGUUGGUUUAAGGCGCAAGACUUUAAUUUAUCACUACGAAAUCUUGAGAUCAGGCGUUUGACUCGCCCCCGGGAGAUUUUUUCCUCGAGCAA | ≤ 0.026
CUCUCGGUAGCCAAGUUGGUUUAAGGCGCAAGACUUUAAUUUAUCACUACGAAACCUAGAGAUCGGUCGUUCGACUCGCCCCCGGGAGAUUUUUUCCUCGAGCAA | ≤ 0.026
CUCUCGGUAGCCAAGUUGGUUUAAGGCGCAAGACUUUAAUUUAUCACUACGAACUCUUGAGAUCGGGCGUUCGACUCGCCCCCUGGAGAUUUUUUCCUCGAGCAA | 0.0301
CUCUCGGUAGCCAACUUGGUUUAAGGCGCAAGUCUUUAAUUUAUCACUACGAAAUCUUGAAAUCGGGCGUUCGACUCGCCCCCGGGAGAUUUUUUCCUCGAGCAA | ≤ 0.026
CUCUCGGUAGCCAAAUUGGUUUAAGGCGCAAGACUUUAAUUUAUCACUACGAAAUCUUGAGAUCGGGUGUUCGACUCGCCCCCGGGAGAUUUUUUCCUCGAGCAA | 0.0272
CUCUCGGUAGCCAAGUGGGUUUAAGGCCCAAGACUUUAAUUUAUCACUACGAAAUCUUGAGAUCGGGCGUUCGACUCGCCCCCGGGAGAUUUUUUCCUCGAGCAA | 0.209
CUCUCGGUAGCCAAGUUGGUUUAAGGCGCAAGCCUUUAAUUUAUCACUACGAAACUUUGAGAUCGUGCGUUCGACUCGGCCCCGGGAGAUUUUUUCCUCGAGCAA | ≤ 0.026
CCCUCGGUAGCCAAGUUGGUUUAAGGCGCAAGACUUUAAUUUAUCACUACGAAAUUUUGAGAUCGGGCGUUCGACUCGCCCCCGGGAGAUUUUUUCCUCGAGCAA | ≤ 0.026
CUCUCGGUAGCCAAGAUGGUUUAAGGCGCAAGACUUUAAUUUAUCACUACGAAAUCUUGAGAUCGGGCGUUCGACUCUCCCCCGGGAGAUUUUUUCCUCGAGCAA | 0.188
CUCCCGGUAGCCAAGUUGGUUUAAGGUGCAAGACUUUAAUUUAUCACUACGAAAUCUUGAGAUCGGGCGUUCGACUCGCCCCCGGGAGAUUUUUUCCUCGAGCAA | 0.792
CUCUCGGUAGCCAAGUUGGUUUAAGGCGUAAGACUUUAAUUUAUCACUACGAAAUCGUGAGAUCGGGCGUUCGACUCGCCCCCGCGAGAUUUUUUCCUCGAGCAA | ≤ 0.026
CUCUCGGUAGCCAAGUUGGUUUAAGGCGCAUGACUUUAAUUUAUCACUACGAAAUCUUGAGAUCGGGCGUUCGACUCGCCCCCGGGAGAUUUUUUCCUCGAGCAA | 0.177
CUCUCGGUAGCCAAGUUGGUUUAAGGCGCUAGACUUUAAUUUAUCACUACGAAAUCUUGAGAUCGGGCGUUCGACUCGCCCCCGGGAGUUUUUUUCCUCGAGCAA | 0.0434
